Test results as given in ChEMBL document CHEMBL5131562, “1,3-Dioxane-Linked Novel Bacterial Topoisomerase Inhibitors: Expanding Structural Diversity and the Antibacterial Spectrum” (ACS Med Chem Lett, 2022).
Converted amounts (≈) assume the structure as drawn.

Key:
Neisseria gonorrhoeae [1] = test: Antimicrobial activity against Neisseria gonorrhoeae G strain harbouring type 2 topoisomerase GyrA S91F and ParE G410V mutant incubated for 20 to 24 hrs by CLSI protocol based broth microdilution method; type: functional; details: time 20-24 hrs
Staphylococcus aureus [2] = test: Antibacterial activity against cystic fibrosis isolate Staphylococcus aureus by CLSI method; type: functional
Neisseria gonorrhoeae [3] = test: Antimicrobial activity against Neisseria gonorrhoeae K strain harbouring type 2 topoisomerase GyrA S91F, D95N and ParC S87R, S88P mutant incubated for 20 to 24 hrs by CLSI protocol based broth microdilution method; type: functional; details: time 20-24 hrs
Staphylococcus aureus [4] = test: Antibacterial activity against methicillin-resistant Staphylococcus aureus USA300 by CLSI method; type: functional
Neisseria gonorrhoeae [5] = test: Antimicrobial activity against wild type Neisseria gonorrhoeae ATCC 49226 incubated for 20 to 24 hrs by CLSI protocol based broth microdilution method; type: functional; details: time 20-24 hrs
Neisseria gonorrhoeae [6] = test: Antimicrobial activity against wild type Neisseria gonorrhoeae P strain incubated for 20 to 24 hrs by CLSI protocol based broth microdilution method; type: functional; details: time 20-24 hrs
[7] = Cytotoxicity activity against human K562 cells assessed as inhibition of cellular growth; type: toxicity, cell-based
Summary of the method: (§1)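 Human K562 leukemia cells were tested alongside K/VP.5, an etoposide-resistant clonal subline derived from them that has reduced levels of human topoisomerase IIα. Cell growth inhibition was expressed as an IC50.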

Neisseria gonorrhoeae [8] = test: Antimicrobial activity against wild type Neisseria gonorrhoeae F strain incubated for 20 to 24 hrs by CLSI protocol based broth microdilution method; type: functional; details: time 20-24 hrs
[9] = Cytotoxicity activity against human K/VP.5 cells assessed as inhibition of cellular growth; type: toxicity, cell-based; summary of the method: as §1
Neisseria gonorrhoeae [10] = test: Antimicrobial activity against wild type Neisseria gonorrhoeae O strain incubated for 20 to 24 hrs by CLSI protocol based broth microdilution method; type: functional; details: time 20-24 hrs
[11] = Metabolic stability in mouse liver microsomes assessed as half life; type: ADME, Microsome
Staphylococcus aureus [12] = test: Antibacterial activity against Staphylococcus aureus 3527 by CLSI method; type: functional
Staphylococcus aureus [13] = test: Antibacterial activity against Staphylococcus aureus ATCC 29213 by CLSI method; type: functional
Staphylococcus aureus [14] = test: Antibacterial activity against Staphylococcus aureus harbouring GyrA D83N mutant by CLSI method; type: functional
Neisseria gonorrhoeae [15] = test: Antimicrobial activity against wild type Neisseria gonorrhoeae V strain harbouring type 2 topoisomerase GyrA S91F, D95G and ParC S87R mutant incubated for 20 to 24 hrs by CLSI protocol based broth microdilution method; type: functional; details: time 20-24 hrs
DNA gyrase = DNA gyrase (Staphylococcus aureus, UniProt P0A0K8+P20831); test: Inhibition of Staphylococcus aureus DNA gyrase supercoiling activity incubated for 25 min by ethidium bromide/bromophenol blue staining based agarose gel electrophoresis analysis; type: protein-complex assay
Topoisomerase IV = Topoisomerase IV (Staphylococcus aureus, UniProt P0C1S7+P0C1U9); test: Inhibition of Staphylococcus aureus DNA topoisomerase 4 decatenation activity using kDNA as substrate incubated for 10 to 20 min by ethidium bromide/bromophenol blue staining based agarose gel electrophoresis analysis; type: protein-complex assay
[16] = target: Voltage-gated inwardly rectifying potassium channel KCNH2 (Homo sapiens, UniProt Q12809); test: Inhibition of hERG cardiac ion channel; type: toxicity
Summary of the method: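 hERG channel inhibition was run by a contract lab. […] Determinations were made in duplicate or triplicate (n = 2 or 3).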

Staphylococcus aureus [17] = test: Selectivity ratio of IC50 for inhibition of Staphylococcus aureus DNA topoisomerase 4 decatenation activity to IC50 for inhibition of Staphylococcus aureus DNA gyrase supercoiling activity
Neisseria gonorrhoeae [18] = test: Antimicrobial activity against wild type Neisseria gonorrhoeae Y strain harbouring type 2 topoisomerase GyrA S91F, D95G and ParC S87R mutant incubated for 20 to 24 hrs by CLSI protocol based broth microdilution method; type: functional; details: time 20-24 hrs

Row | Compound | MIC (Neisseria gonorrhoeae [1]) [µg/mL] | MIC (Staphylococcus aureus [2]) [µg/mL] | MIC (Neisseria gonorrhoeae [3]) [µg/mL] | MIC (Staphylococcus aureus [4]) [µg/mL] | MIC (Neisseria gonorrhoeae [5]) [µg/mL] | MIC (Neisseria gonorrhoeae [6]) [µg/mL] | IC50 [7] [µM] | MIC (Neisseria gonorrhoeae [8]) [µg/mL] | IC50 [9] [µM] | MIC (Neisseria gonorrhoeae [10]) [µg/mL] | half-life [11] [min] | MIC (Staphylococcus aureus [12]) [µg/mL] | MIC (Staphylococcus aureus [13]) [µg/mL] | MIC (Staphylococcus aureus [14]) [µg/mL] | MIC (Neisseria gonorrhoeae [15]) [µg/mL] | IC50 (DNA gyrase) [nM] | IC50 (Topoisomerase IV) [nM] | IC50 [16] [µM] | Ratio IC50 (Staphylococcus aureus [17]) | MIC (Neisseria gonorrhoeae [18]) [µg/mL]
1 | O=C1COc2ccc(CN[C@H]3CO[C@H](CC4Cn5c(=O)ccc6ncc(F)c4c65)OC3)nc2N1 (some centres undefined) | 2 (≈ 4.28 µM) | 2 (≈ 4.28 µM) | 1 (≈ 2.14 µM) | 1 (≈ 2.14 µM) | 1 (≈ 2.14 µM) | 2 (≈ 4.28 µM) | > 200 | 0.12 (≈ 0.257 µM) | > 200 | 1 (≈ 2.14 µM) | 66.3 | 2 (≈ 4.28 µM) | 2 (≈ 4.28 µM) | 8 (≈ 17.1 µM) | 0.5 (≈ 1.07 µM) | 4200 | 1400 | 97 | 0.33 | 1 (≈ 2.14 µM)
2 | O=c1ccc2ncc(F)c3c2n1CC3C[C@H]1OC[C@H](NCc2ccc3c(c2)OCCO3)CO1 (some centres undefined) | 4 (≈ 8.82 µM) | 0.25 (≈ 0.551 µM) | 1 (≈ 2.21 µM) | 0.125 (≈ 0.276 µM) | 0.25 (≈ 0.551 µM) | 2 (≈ 4.41 µM) | 34.8 | 0.12 (≈ 0.265 µM) | 39.2 | 2 (≈ 4.41 µM) | 13.9 | 0.25 (≈ 0.551 µM) | 0.125 (≈ 0.276 µM) | 2 (≈ 4.41 µM) | ≤ 0.03 | 47 | 540 | 100 | 11 | ≤ 0.03
3 | COc1ccc2ncc(F)c(C[C@H](O)[C@H]3OC[C@H](NCc4ccc5c(n4)NC(=O)CO5)CO3)c2n1 | 0.25 (≈ 0.515 µM) | – | ≤ 0.03 | – | ≤ 0.03 | ≤ 0.03 | – | 0.06 (≈ 0.124 µM) | – | ≤ 0.03 | – | – | – | – | ≤ 0.03 | – | – | – | – | ≤ 0.03
4 | COc1ccc2ncc(F)c(C[C@H](O)[C@H]3OC[C@H](NCc4ccc5c(c4)OCCO5)CO3)c2n1 | 0.5 (≈ 1.06 µM) | – | ≤ 0.03 | – | ≤ 0.03 | ≤ 0.03 | – | ≤ 0.03 | – | ≤ 0.03 | – | – | – | – | ≤ 0.03 | – | – | – | – | ≤ 0.03
5 | COc1ccc2ncc(F)c(C[C@H](O)[C@H]3OC[C@H](NC(=O)c4ccc5c(c4)OCCO5)CO3)c2n1 | > 16 | 0.25 (≈ 0.515 µM) | > 16 | 0.25 (≈ 0.515 µM) | 4 (≈ 8.24 µM) | > 16 | 1.6 | 0.25 (≈ 0.515 µM) | 6 | > 16 | 14.2 | 0.25 (≈ 0.515 µM) | 0.25 (≈ 0.515 µM) | 2 (≈ 4.12 µM) | 0.25 (≈ 0.515 µM) | 230 | 1700 | > 100 | 7.6 | 0.5 (≈ 1.03 µM)
6 | COc1ccc2ncc(F)c(C[C@H](O)[C@H]3OC[C@H](NCc4cc5c(nn4)OCCO5)CO3)c2n1 | > 32 | – | > 32 | – | 32 (≈ 67.6 µM) | 32 (≈ 67.6 µM) | – | 8 (≈ 16.9 µM) | – | 32 (≈ 67.6 µM) | – | – | – | – | 8 (≈ 16.9 µM) | – | – | – | – | 16 (≈ 33.8 µM)
7 | O=c1ccc2ccc(F)c3c2n1CC3C[C@H]1OC[C@H](NCc2ccc3c(c2)OCCO3)CO1 (some centres undefined) | 0.5 (≈ 1.11 µM) | 0.25 (≈ 0.553 µM) | 0.12 (≈ 0.265 µM) | 0.25 (≈ 0.553 µM) | 0.12 (≈ 0.265 µM) | 0.25 (≈ 0.553 µM) | 29.1 | ≤ 0.03 | 33.9 | 0.25 (≈ 0.553 µM) | 3.26 | 0.25 (≈ 0.553 µM) | 0.125 (≈ 0.276 µM) | 4 (≈ 8.84 µM) | ≤ 0.03 | 230 | 600 | 35 | 2.6 | ≤ 0.03
8 | CO/N=C(\C(=O)N[C@@H]1C(=O)N2C(C(=O)O)=C(CSc3nc(=O)c(O)nn3C)CS[C@H]12)c1csc(N)n1 [CEFTRIAXONE] | ≤ 0.001 | – | 0.008 (≈ 0.0144 µM) | – | 0.004 (≈ 0.00721 µM) | ≤ 0.001 | – | ≤ 0.001 | – | 0.004 (≈ 0.00721 µM) | – | – | – | – | 0.002 (≈ 0.00361 µM) | – | – | – | – | 1 (≈ 1.8 µM)
9 | O=c1ccc2ncc(=O)n3c2n1CC3CN1CCC(NCc2cc3c(cn2)OCCC3)CC1 (racemic) | – | 0.25 (≈ 0.557 µM) | – | 0.25 (≈ 0.557 µM) | – | – | – | – | – | – | – | 0.25 (≈ 0.557 µM) | 0.25 (≈ 0.557 µM) | 8 (≈ 17.8 µM) | – | – | – | – | – | –
10 | O=c1ccc2ncc(F)c3c2n1CC3C[C@H]1OC[C@H](NCc2cc3c(cn2)OCCC3)CO1 (some centres undefined) | 8 (≈ 17.7 µM) | 0.5 (≈ 1.11 µM) | 1 (≈ 2.21 µM) | 1 (≈ 2.21 µM) | 2 (≈ 4.42 µM) | 2 (≈ 4.42 µM) | 268 | 0.12 (≈ 0.265 µM) | 187 | 2 (≈ 4.42 µM) | 18.3 | 1 (≈ 2.21 µM) | 0.25 (≈ 0.553 µM) | 8 (≈ 17.7 µM) | ≤ 0.03 | 2100 | 1600 | 125 | 0.76 | 0.25 (≈ 0.553 µM)
11 | O=c1ccc2ccc(F)c3c2n1CC3C[C@H]1OC[C@H](NCc2cc3c(nn2)OCCS3)CO1 (some centres undefined) | 32 (≈ 68 µM) | 0.5 (≈ 1.06 µM) | 32 (≈ 68 µM) | 1 (≈ 2.13 µM) | 16 (≈ 34 µM) | 16 (≈ 34 µM) | 38.7 | 2 (≈ 4.25 µM) | 103 | 16 (≈ 34 µM) | 21.9 | 1 (≈ 2.13 µM) | 0.5 (≈ 1.06 µM) | 8 (≈ 17 µM) | 4 (≈ 8.5 µM) | 1700 | 7400 | 200 | 4.4 | 2 (≈ 4.25 µM)
12 | O=C1CSc2ccc(CN[C@H]3CO[C@H](CC4Cn5c(=O)ccc6ncc(F)c4c65)OC3)nc2N1 (some centres undefined) | – | 1 (≈ 2.07 µM) | – | 1 (≈ 2.07 µM) | – | – | 81.7 | – | 128 | – | 36.4 | 1 (≈ 2.07 µM) | 1 (≈ 2.07 µM) | 8 (≈ 16.5 µM) | – | 1400 | 2100 | 55 | 1.5 | –
